Laboratory results from ChEMBL document CHEMBL1124868, “Synthesis and anti-HIV-1 activity of 2'-"up"-fluoro analogues of active anti-AIDS nucleosides 3'-azido-3'-deoxythymidine (AZT) and 2',3'-dideoxycytidine (DDC)” (J Med Chem, 1990).
“And” between values parts separate entries of the source, which are not always exact repeats. Identical values can stand only once.

Tests used:
[1] = Selectivity ratio to IC50 of MT4 cells and EC50, anti-HIV activity of MT-4 cells; type: functional
Method in brief: (§1)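 Selectivity ratio is the cytotoxic IC50 (MT4 or HL60 cells, […]) divided by the anti-HIV-1 EC50 from P24 ELISA or RT assay in infected MT4 cells.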

[2] = tested on: HL-60; experiment: Cytotoxicity was tested in HL60 cells by the trypan blue exclusion assay.; type: functional, cell-based; conditions: Homo sapiens
Method in brief: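 HL60 cells exposed to at least five compound concentrations plus no-drug control, in duplicate in 96-well plates. Growth inhibition counted by trypan blue exclusion on a hemocytometer. IC50 derived by median-effect plot analysis.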

[3] = Selectivity ratio to IC50 of HL60 cells and EC50, anti-HIV activity of MT-4 cells; type: functional, HL-60; method in brief: as §1
[4] = tested on: MT4; experiment: AntiHIV-1 activity measured in MT-4 cells at 5 to 6 different concentrations, using the reverse transcriptase (RT) assay; type: functional, cell-based; conditions: Homo sapiens
Method in brief: (§2)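 MT4 cells infected with HIV-1 at 200 TCID50 per 10^6 cells, adsorbed 1 h at 37 °C, 5% CO2, washed, resuspended at 10^6 cells/3 mL. Compounds added immediately at five to six concentrations. After 5 days at 37 °C, cell-free supernatant assayed for P24 core antigen by ELISA kit or for RT activity. EC50 from median-effect plot analysis against untreated infected controls.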

[5] = tested on: MT4; experiment: AntiHIV-1 activity measured in MT-4 cells at 5 to 6 different concentrations, using the P24 antigen enzyme-linked immunosorbent assay (ELISA).; type: functional, cell-based; conditions: Homo sapiens; method in brief: as §2
[6] = tested on: MT4; experiment: Cytotoxicity was tested in MT-4 cells by the XTT-microculture tetrazolium assay.; type: functional, cell-based; conditions: Homo sapiens
Method in brief: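 MT4 cells exposed in duplicate in 96-well plates to at least five concentrations for 4 days. PMS-XTT (0.075 mM PMS with 1 mg/mL XTT in serum-free medium) added, then 6 h at 37 °C before reading. IC50 derived by median-effect plot analysis.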

| SMILES | Selectivity ratio [1] | IC50 [2] [µM] | Selectivity ratio [3] | EC50 [4] [µM] | EC50 [5] [µM] | IC50 [6] [µM] |
| --- | --- | --- | --- | --- | --- | --- |
| Cc1cn([C@@H]2O[C@H](CO)[C@@H](N=[N+]=[N-])[C@H]2F)c(=O)[nH]c1=O | 1.26 and 2.06 | 440 | 2.62 and 4.27 | 103 | 168 | – |
| Nc1ccn([C@@H]2O[C@H](CO)C[C@@H]2F)c(=O)n1 | 328 and 343 | 707 | 266 and 278 | 2.54 | 2.66 | 1480 |
| Nc1ccn([C@H]2CC[C@@H](CO)O2)c(=O)n1 [ZALCITABINE] | 1326 and 1304 | 100 | 424 and 417 | 0.24 | 0.236 | – |
| Cc1cn([C@H]2C[C@H](N=[N+]=[N-])[C@@H](CO)O2)c(=O)[nH]c1=O [ZIDOVUDINE] | 8833 and 11778 | 96 | 16000 and 21333 | 0.0045 | 0.006 | – |
